Ends that are not written are not given here.
Assays:
[1] = test system: hp-AS (RNA, rRNA) GGCGUCACACCUUCGGGUGAAGUCGCC; experiment: ESI-MS titration; conditions: NH4+ 100 mM; apparent; 100 mM NH4OAc, 50% 2-propanol, pH 6.7, 25 °C
[2] = test system: A-site RNA hp-AS-pwk annealed to 5'-biotin-DNA; experiment: Peptide bead ELISA assay, hp-AS-pwk; assay type: binding, E. coli; conditions: 1 μM biotin-tagged RNA, 4 days, 4 °C; anti-biotin-alkaline phosphatase, BCIP
Procedure, shortened: (§1)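 Peptide beads washed, blocked overnight at 4 °C, then incubated 4 days at 4 °C with 1 μM biotin-tagged RNA (fresh RNA added daily) in HEPES-KOH pH 7.5/100 mM KCl/5 mM MgCl2 buffer. Buffer-only beads served as background. Detection: anti-biotin–alkaline phosphatase (1:8000, 1 h, room temperature), then BCIP (0.165 μg/μl, pH 9.5) overnight at 4 °C.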

[3] = test system: helix 17 (h17) RNA from 16S rRNA; experiment: Peptide bead ELISA assay, h17 control; assay type: binding; conditions: biotin-tagged h17, 4 days, 4 °C; anti-biotin-alkaline phosphatase, BCIP
Procedure, shortened: as §1

[4] = test system: A-site RNA hairpin hp-AS (bacterial 16S rRNA); experiment: Enzymatic; assay type: binding, E. coli; conditions: 5 to 120 μM peptide, pH 7.2, 37 °C
Procedure, shortened: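 3′-32P-pCp-labelled hp-AS (1 μl, 250,000 cpm) preincubated with test peptide (0–120 μM) in 10 mM Tris-HCl pH 7.2, 15 mM NaCl, 1 mM EDTA, 37 °C, 1.5 h. RNase A (1 μl, 0.002 U/μl) was added to 5 μl final for 30 min at 37 °C, quenched on dry ice, formamide-denatured and gel-resolved beside an alkaline-hydrolysis ladder. Fraction bound versus peptide was curve-fitted for Kd; two independent experiments.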

[5] = test system: A-site RNA hairpin hp-AS (bacterial 16S rRNA); experiment: Isothermal titration calorimetry of peptide into hp-AS; assay type: binding, E. coli; conditions: 10 mM potassium phosphate, 100 mM KCl, pH 7.2, 10 °C; average of three independent experiments
Procedure, shortened: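 RNA and test peptide were dialysed against water, dried, redissolved in buffer and degassed at 5 °C for 7 min. After a 2 μl preliminary injection, which was discarded, 20 μl injections of peptide (250–600 μM) went into hp-AS RNA (20–40 μM), spaced 300 s. Heats of peptide dilution into buffer without RNA were subtracted.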

[6] = test system: A-site RNA over TAR RNA; experiment: ESI-MS competition, A-site RNA versus TAR RNA; assay type: binding; conditions: data not shown
[7] = test system: A-site RNA hairpin hp-AS (bacterial 16S rRNA); experiment: ESI-MS binding to hp-AS; parameters: species or system E. coli; conditions: 1 μM RNA
Procedure, shortened: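 Hairpin RNA renatured in 100 mM NH4OAc (pH 6.7). 1 μM RNA mixed with peptide (0–375 μM), room temperature, 10 min, in 50% 2-propanol/100 mM NH4OAc pH 6.7, then ESI-MS. Fraction bound taken from summed complex versus free-RNA peak intensities. Salt series: 34 μM peptide at 30–200 mM NH4OAc. pH series: 34 μM peptide, 100 mM NH4OAc, pH 5.0–7.6.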

[8] = test system: E. coli S30 extract translation system; experiment: In vitro translation inhibition; assay type: biochemical
Procedure, shortened: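 E. coli S30 extract for circular DNA, with pBESTluc plasmid carrying firefly luciferase. Amino acids, S30 premix and increasing peptide concentrations in 50 μl, 37 °C for 1–2 h. Quenched on ice 5 min, luciferase reagent added, luminescence read. Background from a sample without DNA template.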

[9] = test system: other RNA targets; experiment: Preliminary in vitro solution binding studies
[10] = target: T1, HPVHHYQ peptide on beads; experiment: bead ELISA
T1 chain: HPVHHYQ

[11] = target: T2, LPLTPLP peptide on beads; experiment: bead ELISA
T2 chain: LPLTPLP

[12] = target: T1, HPVHHYQ peptide on beads; experiment: bead fluorescence
[13] = target: T2, LPLTPLP peptide on beads; experiment: bead fluorescence
[14] = target: T3, HPVHHYQ-NH2 peptide; experiment: ITC
T3 chain: HPVHHYQ-NH2

[15] = target: T3, HPVHHYQ-NH2 peptide; experiment: RNase A footprinting
[16] = target: T3, HPVHHYQ-NH2 peptide; experiment: RNase A footprinting

**Q.** With H-HPVHHYQ-NH2 as the molecule, how does the Kd [1] read?
**A.** 29 ± 2 µM

**Q.** How did the “Bead ELISA response with A-site RNA” value [2] turn out when HPVHHYQ was run?
**A.** much stronger response than LPLTPLP

**Q.** What about the “Bead ELISA binding to h17” value [3] of the same molecule?
**A.** No binding was observed

**Q.** How did the “Residues protected from RNase A cleavage” value [4] turn out when HPVHHYQ-NH2 was run?
**A.** residues G1494 and U1495 are protected by the peptide

**Q.** What about the “Residues with enhanced RNase A cleavage” value [4] of the same molecule?
**A.** enhanced at residues A1492 and A1493

**Q.** And the “Enthalpy ΔH” value [5]?
**A.** -0.56 ± 0.05 kcal/mol

**Q.** What about the “Entropy −TΔS” value [5] of the same molecule?
**A.** -6.5 ± 0.3 kcal/mol

**Q.** And the “Preference for A-site RNA over TAR RNA” value [6]?
**A.** five-fold preference for the A-site RNA over TAR RNA

**Q.** What about the “Effect of pH on ratio of free RNA to RNA-peptide complexes” value ([7]; pH 5.0 to 7.6, 100 mM NH4OAc, 50% IPA, 34 μM peptide, data not shown) of the same molecule?
**A.** no significant change

**Q.** And the Kd ([7]; read-out: Apparent dissociation constant (ESI-MS), 0–375 μM peptide, 100 mM NH4OAc, pH 6.7, 50% 2-propanol, 25 °C, 10 min, average of three independent experiments)?
**A.** 29 ± 2 µM

**Q.** What about the “Inhibition of in vitro protein synthesis” value ([8]; 34 μM peptide, 37 °C, 1–2 h) of the same molecule?
**A.** no inhibition was observed

**Q.** What about the “Remaining (luciferase) enzyme activity” value ([8]; 620 μM peptide, 37 °C, 1–2 h) of the same molecule?
**A.** approximately 50%

**Q.** And the “IC50 compared with neomycin” value ([8]; in vitro translation inhibition)?
**A.** high compared with the known antibiotic neomycin

**Q.** How did the “Binding to other RNA targets” value [9] turn out when LPLTPLP was run?
**A.** binds to other RNA targets

**Q.** What about the “Bead ELISA response with A-site RNA” value [2] of the same molecule?
**A.** bind to the A-site RNA

**Q.** What about the “Bead ELISA binding to h17” value [3] of the same molecule?
**A.** No binding was observed

B1: h17 annealed to 5'-biotin-DNA (mixed)
RNA: GGCGGGGAGGAAGGGAGUAAAGUUAAUACCUUUGCUCAUUGACGUUACCCGCCGGUGCGGAUGGCGAUUGCU
DNA: AGCAATCGCCATCCGCACC
**Q.** Does B1 bind [10]?
**A.** no binding

**Q.** Does B1 bind [11]?
**A.** no binding

B2: F-TAR (structured_RNA)
RNA: GGCAGAUCUCAGCCUGGGAGCUGUCUGCC
**Q.** Which results are given for B2?
**A.** binding result [12]: no binding; binding result [13]: no binding

B3: F-human-hp-AS (structured_RNA)
RNA: GGCGUCGCUACUUCGGUAAAAGUCGCC
**Q.** Which results are given for B3?
**A.** binding result [12]: no binding; binding result [13]: no binding

B4: hp-AS (structured_RNA)
RNA: GGCGUCACACCUUCGGGUGAAGUCGCC
**Q.** B4 was tested. Which Kd [14] did it give?
**A.** 2 ± 0.4 µM

**Q.** And the Kd [15]?
**A.** 16 ± 4 µM

**Q.** What about the Kd [16] of the same molecule?
**A.** 18 ± 4 µM

B5: F-hp-AS (structured_RNA)
RNA: GGCGUCACACCUUCGGGUGAAGUCGCC
**Q.** Does B5 bind [13]?
**A.** binds

From paper PMC2752669 (Biochemistry, 2009)
